Results on 24 compounds are retold here after PubChem BioAssay.

SMILES strings stand for the structures. Values without a mark were called inactive. Records with an inconclusive call do not appear. Activity calls are given as the source filed them.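 The calls were made as follows, unless noted: active = viability increase at or above a cutoff of the median across tested compounds plus 3 SD (cut at about 8.5% in these data, passing the limit was not always enough); inconclusive = some gains above the cutoff, reason not given; inactive = the rest.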

The nature of test [1]: OD615 S. cerevisiae growth inhibition, permissive medium, pilot counter-assay, permissive growth control for S. cerevisiae lifespan shortening project (AID 705;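 active = growth inhibition above 25% in both replicates, a cutoff set 3 SD above the mean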). Conditions: OD615, 24 h, at 10 µM, hits give high values. In a few lines: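 System: S. cerevisiae with engineered DeaD lifespan system. Medium: SC raffinose/galactose permissive medium. Doses: single compound dose of 10 µM, 0.25% DMSO final. Schedule: 24 h exposure, 30 °C. Measured by: OD615 turbidity read. Read-out: growth inhibition.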

The nature of test [2]: Restrictive medium S. cerevisiae growth inhibition, OD615, pilot screen of yeast lifespan reduction project, restrictive growth control (AID 706;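 active = growth inhibition above a set limit, 3 SD over mean compound inhibition, in both replicates, cut at about 43% in these data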). Conditions: OD615, 48 h, at 10 µM, hits give high values. The essentials: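 Assay system – genetically modified Saccharomyces cerevisiae, DeaD replicative lifespan assay strain · Medium – CSMM-D glucose medium · Doses – 10 µM compound, 0.25% DMSO · Times – 4 h pre-incubation, 48 h exposure at 30 °C · Signal – optical density at 615 nm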

A short description of test [3]: viability gain of MRP-1-high H69AR cells under doxorubicin, pilot screen, MRP-1 activator project, CellTiter-Glo, duplicate (AID 807).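 Also: compound pretreatment 18-22 h then 72 h combined with doxorubicin; 0% = doxorubicin alone and 100% = vehicle without doxorubicin.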 Particulars: H69AR viability with doxorubicin, CellTiter-Glo luminescence; at 10 µM; hits give high values.
Test [4] in a line: growth suppression of beta-catenin knockout HCT116, pilot screen, human colon tumor cells (AID 823;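 active = cell viability at or below a set limit in both duplicate runs, the limit being the all-compound median minus 4 SD, cut at about 23% in these data, passing the limit was not always enough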;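 also: 0% = wells killed by 20 µM Hyamine and 100% = untreated DMSO cell wells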). Particulars: CellTiter-Glo, 60 h, at 10 µM, hits give low values. On the technique in general: ATP-based viability assays read luminescence as a measure of living cells.
Test [5] can be described thus: growth suppression of PTEN-deleted HCT116, pilot screen, cell-based, HCT116 clonal line, CellTiter-Glo (AID 824;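 active = viability at or below 27.92% in each of two runs, the all-compound median minus 4 SD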;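 also: 0% = 20 µM Hyamine control and 100% = vehicle cell control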). Particulars: 60 h, at 10 µM, hits give low values.
The nature of test [6]: inhibitors of the yeast RAM network, pilot screen, dse1pr::URA3 reporter, 5-FOA selection (AID 869;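 active = inhibition over a set limit, the all-compound mean plus 3 SD, in both replicate runs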;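 also: 0% = DMSO wells with no growth and 100% = 10 µM 1-NA-PP1 with full growth; RAM network block rescues cells from 5-FOA so hits raise OD615 growth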). Particulars: S. cerevisiae dse1pr::URA3 5-FOA growth, OD615, 2 d; at 10 µM; hits give high values; strain carries analog-sensitive mutant Cbk1 kinase.
Test [7] is described as follows: RAM signaling pathway blockade in yeast – S. cerevisiae, Pdr1DBD-CYC8 efflux-inhibited sensitized strain, primary screen (AID 1298;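 active = RAM network inhibition above 8.4% in each of two replicates, 3 SD over the compound average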;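 also: 0% = DMSO untreated cells without growth and 100% = 10 µM 1-NA-PP1 full growth; higher means more yeast growth rescued from 5-FOA killing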). Particulars: S. cerevisiae cbk1-as DSE1-URA3 strain, 5-FOA growth OD615, 2 d; at 50 µM; hits give high values.

As usually defined, the viability is a read-out of living cells in per cent, often relative to untreated cells. For orientation: inhibition means the drop in the measured response relative to a control, in per cent. As to `COc1ccc(OC)c(-c2nc(C(N)=O)c3[nH]c(=O)n(-c4ccc(F)cc4)c3n2)c1`, the figures for the growth inhibition in test [1] and in test [2] were -0.485% and -10.4%, respectively. The viability increase in test [3] is -2.73%. In addition, the results for the viability in test [4] and in test [5] were 95.4% and 103%, respectively. Also, the inhibition in test [6] is 2.46%. Besides, the RAM network inhibition in test [7] is 0.16%.

Take `O=C(Cc1cccs1)N(Cc1ccco1)C1(C(=O)NC2CCCC2)CCCCC1`: the values for the growth inhibition in test [1] and in test [2] were -6.91% and -9.26%, respectively. Further, the viability increase in test [3] was -5.17%. Further, the viability is 66.5% in test [4] and 67.1% in test [5]. Also, the inhibition in test [6] is 0.86%. The RAM network inhibition in test [7] was 6.21%.

Regarding `O=C1OCc2cc(NC(=O)C3COc4ccccc4O3)ccc21` (stereo not drawn), the growth inhibition was -17.8% in test [1] and 10.7% in test [2]. Moreover, the viability increase in test [3] is -0.17%. Further, the viability was 103% in test [4] and 93.3% in test [5]. The inhibition in test [6] is 1.29%. In addition, the RAM network inhibition in test [7] is 10.9%.

Consider `CCN1C(=O)C(O)(CC(=O)c2ccc3c(c2)OCCO3)c2ccccc21` (stereo not drawn), for which the results for the growth inhibition in test [1] and in test [2] were -0.735% and -5.33%, respectively. Further, the viability increase in test [3] was -2.07%. Also, the figures for the viability in test [4] and in test [5] were 99.1% and 94%, respectively. Also, the inhibition in test [6] was 0.24%. Besides, the RAM network inhibition in test [7] was 5.92%.

Regarding `O=c1c2c3c(sc2nc2n1CCCCC2)CCCCC3`, the growth inhibition in test [1] was -11.5%; in test [2], -20.9%. The viability increase in test [3] is 0.17%. The viability in test [4] was 91.3%; in test [5], 91.7%. In addition, the inhibition in test [6] was 1.92%. In addition, the RAM network inhibition in test [7] is 6.27%.

As to `Cn1c(C(=O)N2CCN(c3ccc(F)cc3)CC2)cc2c(=O)n(C)c3ccccc3c21`, the values for the growth inhibition in test [1] and in test [2] were -6.62% and -10.8%, respectively. Also, the viability increase in test [3] was -2.2%. The viability is 95.1% in test [4] and 85% in test [5]. For the same compound, the inhibition in test [6] was 1.64%. Also, the RAM network inhibition in test [7] is 1.39%.

As to `O=C(NCc1ccco1)c1cc(S(=O)(=O)N2CCOCC2)ccc1Cl`, the growth inhibition in test [1] was -8.68%; in test [2], -8.34%. The viability increase in test [3] was -3.24%. Further, the figures for the viability in test [4] and in test [5] were 86.2% and 95.2%, respectively. Further, in test [6], the inhibition is 3.05%. Moreover, the RAM network inhibition in test [7] was 1.96%.

`CCOCCn1c(SCC(=O)OCc2ccccc2)nc2c1c(=O)[nH]c(=O)n2C`: the growth inhibition in test [1] is -13.7%; in test [2], -14.2%. In addition, in test [3], the viability increase is -0.57%. For the same compound, the viability is 104% in test [4] and 101% in test [5]. Also, the inhibition in test [6] is 0.495%. Besides, the RAM network inhibition in test [7] was 3.42%.

On to `O=C(Oc1cccnc1)c1cccc(Cl)c1`, for which the growth inhibition is 6.51% in test [1] and 20.1% in test [2]. For the same compound, the viability increase in test [3] was -0.55%. Besides, the viability in test [4] is 101%; in test [5] it was 97.5%. Besides, in test [6], the inhibition is 0.79%. Further, in test [7], the RAM network inhibition was -2.15%.

For `O=C(Nc1nc(-c2ccco2)c(-c2ccco2)s1)C1CC(=O)N(c2ccc3c(c2)OCCO3)C1` (stereo not drawn), the values for the growth inhibition in test [1] and in test [2] were -14.8% and -20.3%, respectively. Moreover, the viability increase in test [3] was -3.72%. For the same compound, the figures for the viability in test [4] and in test [5] were 76.5% and 78.8%, respectively. Besides, the inhibition in test [6] was 2.66%. Further, the RAM network inhibition in test [7] was 4.02%.

In the case of `CCN(c1cccc(C)c1)S(=O)(=O)c1cccc2nsnc12`, the results for the growth inhibition in test [1] and in test [2] were -12.6% and -20.3%, respectively. Also, the viability increase in test [3] is -3.59%. Also, the viability in test [4] was 77.1%; in test [5] it was 88.8%. Moreover, the inhibition in test [6] is 1.4%. The RAM network inhibition in test [7] is 4.75%.

For `CC(=O)Oc1ccc(C(=O)Nc2nnc(C)s2)cc1`, the growth inhibition in test [1] was -10.4%; in test [2] it was -4.59%. The viability increase in test [3] was -2.2%. Also, the viability in test [4] is 100%; in test [5], 104%. Moreover, the inhibition in test [6] is 2.9%. Besides, the RAM network inhibition in test [7] is -0.78%.

As for `O=C(Nn1c(=S)[nH]c2ccccc2c1=O)c1ccncc1`, the results for the growth inhibition in test [1] and in test [2] were 6.51% and -5.44%, respectively. Also, the viability increase in test [3] was -2.87%. Besides, the viability in test [4] is 91.9%; in test [5], 90.5%. Further, in test [6], the inhibition is 1.75%. Also, the RAM network inhibition in test [7] was 4.74%.

For the compound `COc1ccc(NC(=O)C(c2ccc(C)cc2)N(C)C(=O)c2cnccn2)cc1` (stereo not drawn), the growth inhibition in test [1] was 1.81%; in test [2], 1.4%. The viability increase in test [3] is -1.03%. The viability is 89.6% in test [4] and 95.6% in test [5]. The inhibition in test [6] is -0.145%. Further, the RAM network inhibition in test [7] was 0.06%.

As to `Cc1c(C(=O)OC2CCCC2)[nH]c2c1C(=O)CC(c1ccco1)C2` (stereo not drawn), the growth inhibition in test [1] was -6.06%; in test [2] it was -12.3%. In addition, the viability increase in test [3] was -5.41%. In addition, the figures for the viability in test [4] and in test [5] were 15.4% (active) and 17.7% (active), respectively. Moreover, the inhibition in test [6] is 1.86%. Further, in test [7], the RAM network inhibition is 0.11%.

With `CCOc1cccc(N2C(=O)CC(NCc3ccc(S(N)(=O)=O)cc3)C2=O)c1` (stereo not drawn), the growth inhibition was -14.7% in test [1] and -1.03% in test [2]. The viability increase in test [3] is -1.3%. For the same compound, the viability is 101% in test [4] and 94.7% in test [5]. In addition, in test [6], the inhibition was 0.44%. Also, the RAM network inhibition in test [7] was 2.35%.

With `CC(=O)Nc1ccc(NC(=O)CSc2nccn2Cc2ccccc2)cc1`, the growth inhibition in test [1] was -0.94%; in test [2] it was 3.38%. For the same compound, the viability increase in test [3] is -1.64%. Also, the viability is 86.9% in test [4] and 88.8% in test [5]. Further, the inhibition in test [6] was -0.265%. Also, the RAM network inhibition in test [7] is 0.96%.

For `CC(=O)NCCc1ccc(S(=O)(=O)N2CCCC2)cc1`, the growth inhibition in test [1] was -6.14%; in test [2], 1.21%. The viability increase in test [3] is 0.04%. Also, the results for the viability in test [4] and in test [5] were 96.2% and 96%, respectively. Besides, in test [6], the inhibition is 3.39%. In addition, in test [7], the RAM network inhibition was 3.82%.

With `Cc1ccc(C2N(c3ccc(F)cc3)C(=O)C3CCCN32)cc1` (stereo not drawn), the growth inhibition in test [1] is -0.945%; in test [2], -4.53%. Besides, in test [3], the viability increase was -1.55%. The viability in test [4] is 89.4%; in test [5], 97.3%. The inhibition in test [6] was 2.21%. Besides, the RAM network inhibition in test [7] is 4.87%.

Turning to `CCOc1ccc(C2CC(c3cccc(OC)c3)Nc3ncnn32)cc1` (stereo not drawn), the growth inhibition was -2.08% in test [1] and -1.26% in test [2]. Moreover, in test [3], the viability increase was -0.82%. The figures for the viability in test [4] and in test [5] were 94% and 90%, respectively. Moreover, the inhibition in test [6] was 1.15%. Further, the RAM network inhibition in test [7] is 1.4%.

As to `NS(=O)(=O)c1ccc(CCNC2CC(=O)N(CCc3ccccc3)C2=O)cc1` (stereo not drawn), the growth inhibition was -14.1% in test [1] and -16% in test [2]. The viability increase in test [3] was 1.79%. The viability in test [4] is 98%; in test [5] it was 99.9%. In test [6], the inhibition was 0.24%. Moreover, in test [7], the RAM network inhibition is 1.42%.

With `COc1ccc(NC(=O)CN2C(=O)CC(C)(C)S(=O)(=O)c3ccccc32)cc1`, the growth inhibition is -4.11% in test [1] and 2.55% in test [2]. Also, the viability increase in test [3] is 0.92%. Besides, the viability was 104% in test [4] and 96.7% in test [5]. The inhibition in test [6] was 1.35%. For the same compound, in test [7], the RAM network inhibition is 2.45%.

As for `O=C(COC(=O)C1CC(=O)N(C2CCCCC2)C1)c1ccc(F)cc1` (stereo not drawn), the growth inhibition in test [1] was -2.56%; in test [2], 0.43%. Moreover, in test [3], the viability increase was -2.49%. Also, the viability was 108% in test [4] and 101% in test [5]. Further, the inhibition in test [6] was 0.95%. Moreover, the RAM network inhibition in test [7] was 2.97%.

As to `CN(C)CCCNc1ncnc2c1cnn2-c1ccccc1`, the results for the growth inhibition in test [1] and in test [2] were -5.54% and -5.82%, respectively. Besides, in test [3], the viability increase is 2.9%. The viability was 94.3% in test [4] and 106% in test [5]. Further, the inhibition in test [6] is 0.27%. Moreover, the RAM network inhibition in test [7] was -0.77%.
